Legend:
Plasmodium falciparum [1] = test: Antimalarial activity against Plasmodium falciparum Dd2 infected in erythrocytes assessed as inhibition of [3H]hypoxanthine incorporation by microbeta liquid scintillation counter; assay type: functional, organism-based
Summary of the method: (§1)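 Growth inhibition was measured by a standard isotopic assay on cultured P. falciparum-infected erythrocytes, with results reported as IC50 values.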

Plasmodium falciparum [2] = test: Antimalarial activity against Plasmodium falciparum 3D7 infected in erythrocytes assessed as inhibition of [3H]hypoxanthine incorporation by microbeta liquid scintillation counter; assay type: functional, organism-based; summary of the method: as §1
Papain = target: T1, Papain (Carica papaya, UniProt P00784); test: Inhibition of Carica papaya papain by microtiter plate spectrofluorimetry
T1 sequence (P00784 whole entry): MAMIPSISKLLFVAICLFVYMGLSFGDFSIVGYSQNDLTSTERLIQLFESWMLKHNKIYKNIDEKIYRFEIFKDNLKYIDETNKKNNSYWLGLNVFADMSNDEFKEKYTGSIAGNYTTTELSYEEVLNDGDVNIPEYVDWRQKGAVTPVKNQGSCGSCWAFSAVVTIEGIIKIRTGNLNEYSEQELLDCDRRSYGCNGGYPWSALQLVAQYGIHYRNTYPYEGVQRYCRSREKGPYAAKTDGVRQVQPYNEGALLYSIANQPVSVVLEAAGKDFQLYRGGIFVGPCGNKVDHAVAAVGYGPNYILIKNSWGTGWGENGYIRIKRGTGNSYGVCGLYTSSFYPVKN

[3] = Inhibition of Plasmodium falciparum recombinant falcipain-2 by microtiter plate spectrofluorimetry
[4] = Inhibition of Plasmodium falciparum recombinant falcipain-3 by microtiter plate spectrofluorimetry

SMILES | IC50 (Plasmodium falciparum [1]) [nM] | IC50 (Plasmodium falciparum [2]) [nM] | Ki (Papain) [nM] | IC50 [3] [nM] | IC50 [4] [nM]
CN(C(=O)[C@H](Cc1ccccc1)NC(=O)OCc1ccccc1)N(C#N)Cc1ccccc1 | 7500 | 7100 | 42 | 1000 | 1600
CC(C)C[C@H](NC(=O)OCc1ccccc1)C(=O)N(C)N(C)C#N | 18000 | 16000 | 8.2 | 59 | 1900
CN(C(=O)[C@H](Cc1ccccc1)NC(=O)OCc1ccccc1)N(C#N)CCc1ccccc1 | 3600 | 5300 | 6.3 | 430 | 300
C[C@@H](C#N)NC(=O)[C@H](Cc1ccccc1)NC(=O)OCc1ccccc1 | > 25000 | > 25000 | 2200 | 28000 | 16000
C[C@@H](C#N)N(C)C(=O)[C@H](Cc1ccccc1)NC(=O)OCc1ccccc1 | > 25000 | > 25000 | 750000 | > 50000 | > 50000
CCCCCN(C#N)N(C)C(=O)[C@H](Cc1ccccc1)NC(=O)OCc1ccccc1 | 2100 | 2900 | 10 | 310 | 110
CN(C#N)N(C)C(=O)[C@H](Cc1ccccc1)NC(=O)OCc1ccccc1 | 15000 | 9800 | 3.9 | 570 | 18000

Source: ChEMBL document CHEMBL1153118, “Antimalarial activity of azadipeptide nitriles” (Bioorg Med Chem Lett, 2010)
